Rows were chosen to be rich in hits. Some 0.77% of all compounds tested hit in one or more screens of this group.
hIAP act: human IAP activation | AID 2524 | activation factor at 10 µM | hit rate 0.16% among 330,000 | purified human IAP, CDP-Star luminescence, 30 min; hits give high values; 1 = vehicle-only enzyme, 0 = enzyme-free background;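 active = activation factor of the enzyme at least 2-fold when tested at 20 µM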
Target sequence (P09923 whole entry, looked up): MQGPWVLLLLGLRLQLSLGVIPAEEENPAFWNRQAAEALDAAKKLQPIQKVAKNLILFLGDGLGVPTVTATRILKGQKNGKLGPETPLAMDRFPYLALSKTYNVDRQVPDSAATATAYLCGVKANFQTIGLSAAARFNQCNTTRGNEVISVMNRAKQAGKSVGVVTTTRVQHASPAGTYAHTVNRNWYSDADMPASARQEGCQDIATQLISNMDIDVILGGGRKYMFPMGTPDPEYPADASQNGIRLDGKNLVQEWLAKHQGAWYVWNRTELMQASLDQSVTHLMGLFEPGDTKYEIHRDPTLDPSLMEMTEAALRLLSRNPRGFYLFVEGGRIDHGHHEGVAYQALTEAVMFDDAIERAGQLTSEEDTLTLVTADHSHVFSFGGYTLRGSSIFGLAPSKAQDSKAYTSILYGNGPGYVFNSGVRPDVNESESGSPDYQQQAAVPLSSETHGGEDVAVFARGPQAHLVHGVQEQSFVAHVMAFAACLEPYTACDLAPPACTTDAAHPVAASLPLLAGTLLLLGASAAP
mIAP activ: mouse IAP activation | muIAP, CDP-Star luminescence, 30 min; hits give high values; 1 = vehicle-only enzyme signal, 0 = enzyme-free wells | hit rate 0.24% among 330,000 | AID 2805 | activation factor at 10 µM;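 active = activation factor of at least 2 at 20 µM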
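also added = chemiluminescent substrate CDP-Star | test system = mouse IAP enzyme | signal = chemiluminescence readout | compound = DMSO-dissolved test compounds | incubation = 30 min at room temperature | benchmarks = DMSO wells, no-enzyme wells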
mIAP block: blocks mouse intestinal alkaline phosphatase. purified mouse IAP, CDP-Star luminescence, 30 min. inhibition, % at 10 µM. hit rate 0.2% among 330,000. AID 2806;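 active = inhibition of at least 40% at 10 µM in the primary screen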;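 also: plate controls were DMSO with enzyme for no effect and no enzyme wells for full effect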
hIAP inh: blocks human intestinal alkaline phosphatase. P09923. purified IAP, CDP-Star luminescence, 30 min. inhibition, % at 10 µM. hit rate 0.12% among 330,000;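 active = inhibition reaching a set limit with compound at 10 µM in the primary screen, cut at about 35% in these data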;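 also: plate controls were DMSO wells with enzyme for no effect and no-enzyme buffer wells for full effect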
bIAP inh: blocks bovine intestinal alkaline phosphatase activity | 190,000 tested, under 10 active | purified bovine IAP, CDP-star luminescence, 30 min | inhibition, % at 20 µM;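 active = over 50% inhibition of intestinal alkaline phosphatase at 20 µM in the single-dose screen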
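System: Purified bovine intestinal alkaline phosphatase (IAP) enzyme | Input: IAP diluted 1/65,000,000 in the well | Also added: CDP-star chemiluminescent phosphatase substrate, 30 µM final | Dosing: 20 µM single dose | Times: Enzyme reaction for 30 min at room temperature | Detection: Luminescence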
bIAP activator: intestinal alkaline phosphatase (bovine) activation. purified bovine IAP, CDP-star luminescence, 30 min; hits give high values; fold of DMSO-control signal, blank-subtracted. activation factor at 20 µM. hit rate 0.17% among 200,000. AID 1016;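 active = activation factor of 2 or more at 20 µM, a signal rise over negative controls twice the positive control's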
* = called active by the depositor; i = inactive; nt = not tested or not shown.

SMILES | hIAP act | mIAP activ | mIAP block | hIAP inh | bIAP inh | bIAP activator
Fc1ccc(C2CC(c3cccs3)=NN2c2ccccc2)cc1 (stereo not drawn) | 1.4 | 2.3* | -130 | -44 | -70 | 1.7
CC(/C=C/c1ccco1)=N\NC(=O)c1cc(C)[nH]n1 | 1.2 | 0.59 | 41* | -22 | -25 | 1.2
CCN1/C(=C/c2ccc3cc(C)ccc3[n+]2CC)Sc2cc(C)c(C)cc21 | 0.68 | 0.83 | 17 | 32 | nt | 0.3
Cc1ccc(-n2c(C)cc(/C=N/NC(N)=S)c2C)cc1 | 1.1 | 0.98 | 2 | -7 | 1 | 1
CNC(=S)NNC(=O)c1cccn(Cc2ccc(Cl)c(Cl)c2)c1=O | 1.8 | 0.78 | 22 | -81 | -19 | 1.2
CCOC(=O)c1ccc(NC(=S)NCc2ccc(F)cc2)cc1 | 0.94 | 2.3* | -131 | 6 | nt | nt
COC(=O)c1ccccc1NC(=O)Nc1ccc2c(c1)OCO2 | 0.95 | 1 | -1 | 5 | 13 | 0.9
Cc1ccn(-c2ccc(NC(=O)c3cccs3)cc2)n1 | 0.86 | 0.95 | 5 | 14 | nt | nt
COc1cccc(-c2nn(-c3ccccc3)cc2C(=O)OCC(=O)Nc2ncc(Cl)cc2Cl)c1 | 0.87 | 0.89 | 11 | 13 | -97 | 2*
Cc1cc(OCC(O)CNC(C)(C)C)ccc1Cl (stereo not drawn) | 1 | 0.95 | 5 | -2 | 32 | 0.7
Cc1cc2nc(C3CCN(CC4COc5ccccc5O4)CC3)[nH]c2cc1C (stereo not drawn) | 0.84 | 1.6 | -58 | 16 | -350 | 4.5*
CCOC(=O)c1c(NC(=O)CN2CCCCC2)sc2c1CCC(C=O)=C2Cl | 0.92 | 0.51 | 49* | 8 | 8 | 0.9
CC(C)CC(C(=O)Nc1cccc(O)c1)N1C(=O)c2ccccc2C1=O (stereo not drawn) | 0.94 | 0.94 | 6 | 6 | nt | nt
Cc1cc(C)c(NC(=S)NC(NC(=O)c2ccccc2)C(Cl)(Cl)Cl)c(C)c1 (stereo not drawn) | 0.99 | 2.5* | -152 | 1 | 8 | 0.9
Cc1ccc(Cl)c(OCC(=O)Nc2ccc3c(c2)OCCO3)c1 | 0.94 | 0.96 | 4 | 6 | 10 | 0.9
O=C(CSc1ncccn1)Nc1ccccc1 | 0.98 | 0.93 | 7 | 2 | 5 | 0.9
Oc1ccc(Br)cc1/C=N/NC(=S)NCCc1ccccc1 | 1.1 | 0.93 | 7 | -6 | nt | nt
COc1ccccc1OCCNC(=O)C(CCSC)NS(=O)(=O)c1ccccc1F (stereo not drawn) | 0.96 | 1.1 | -8 | 4 | nt | nt
CCCn1c(N)c(C(c2ccc(OC)cc2)N2CCN(c3ccccc3)CC2)c(=O)[nH]c1=O (stereo not drawn) | 1.3 | 1.4 | -38 | -25 | -156 | 2.6*
C[C@@H](NC(=O)/C(C#N)=C/c1ccc(O)c(O)c1)c1ccccc1 | 0.68 | 0.76 | 24 | 32 | nt | nt
O=C(COC(=O)c1ccc(S(=O)(=O)NCc2ccco2)cc1)Nc1ccccc1OC(F)F | 1.1 | 0.9 | 10 | -6 | -136 | 2.4*
O=C(CCc1c[nH]c2ccccc12)OCC(=O)N1CCN(S(=O)(=O)c2ccccc2)CC1 | 1 | 1 | -1 | -4 | nt | nt
Cc1cc2cc(CNC(=S)NCc3ccccc3)ccc2n1C | 1 | 2.3* | -129 | -4 | 7 | 0.9
CC(C)(C)c1ccc(NC(=O)COc2ccc(-n3ccnc3)cc2)cc1 | 1.1 | 1.2 | -23 | -7 | -165 | 2.6*
O=C(Nc1ccc(F)cc1)NC1(C(=O)NCc2ccco2)CCCCC1 | 1.1 | 1.2 | -19 | -14 | 7 | 0.9
SMILES | hIAP act | mIAP activ | mIAP block | hIAP inh | bIAP inh | bIAP activator
Cc1nn(Cc2ccc(F)cc2)c(C)c1NC(=O)C1c2ccccc2Oc2ccccc21 | 1.2 | 2.9* | -188 | -20 | 18 | 0.8
C(=N\Nc1nc(-c2cccnc2)nc2ccccc12)/c1ccccc1 | 1 | 0.99 | 1 | -2 | nt | nt
COc1cccc2c1NC(C(=O)O)C1CC=CC21 (stereo not drawn) | 1.1 | 0.43 | 57* | -7 | 12 | 0.9
O=S(=O)(Nc1cc(Sc2ncn[nH]2)c(O)c2ccccc12)c1ccccc1 | 1.1 | 0.93 | 7 | -8 | 2 | 1
CCn1nc(C)cc1C(=O)NC1CCCc2c1cnn2-c1ccc(C)c(C)c1 (stereo not drawn) | 1.5 | 1.2 | -20 | -52 | nt | nt
O=C(O)[C@@H]1CC(O)CN1C(=O)CCc1c[nH]c2ccccc12 (stereo partly drawn) | 0.97 | 0.98 | 2 | 3 | nt | nt
CC(=O)Nc1cccc(NC(=O)Nc2ccc(C)c(Cl)c2)c1 | 1.2 | 2.1* | -111 | -18 | -2 | 1
CCCn1c(SCCc2ccccc2)nc2c1c(=O)[nH]c(=O)n2C | 0.83 | 0.98 | 2 | 17 | 8 | 0.9
COc1cc(C2CC(c3cccnc3)=NN2c2ccc(F)cc2)cc(OC)c1OC (stereo not drawn) | 1.2 | 2.2* | -123 | -18 | -39 | 1.4
O=C(NCC(c1ccco1)N1CCN(c2ccccc2)CC1)C(=O)NC1CC1 (stereo not drawn) | 0.87 | 0.98 | 2 | 13 | nt | nt
CC(C)N1C(=S)SC(C)(C)C1NO (stereo not drawn) | 0.91 | 1 | -2 | 9 | -112 | 2.1*
Cc1oc(S(=O)(=O)N2CCCCC2)cc1NC(=O)Nc1ccc(Cl)cc1 | 1.4 | 2.6* | -156 | -35 | nt | nt
Cc1cc(C)cc(NC(=S)NCc2ccc3[nH]c4c(c3c2)CCCC4)c1 | 0.9 | 2.8* | -175 | 10 | 12 | 0.9
C=CCN1C2CCCC1CC(NC(=O)Nc1cc(C)cc(C)c1)C2 (stereo not drawn) | 1.4 | 1.7 | -69 | -38 | -96 | 2*
CC(C)CCNC(=S)Nc1ccc(Br)cc1 | 1.2 | 2.2* | -124 | -17 | -4 | 1
Cn1c(=O)[nH]c(=O)c2c1nc(N1CCCCCC1)n2CCCSc1nc2ccccc2o1 | 1 | 1.1 | -9 | -1 | i | 6.8*
O=C(COc1ccccc1Cl)Nc1ccc2oc(=O)ccc2c1 | 1 | 1 | 0 | 0 | nt | nt
COc1ccc(/C=N/Nc2cc(=O)n(C)c(=O)n2C)cc1OC | 1.2 | 1 | -2 | -18 | -96 | 2*
O=C(CN(c1cc(Cl)ccc1Cl)S(=O)(=O)c1ccccc1)N1CCOCC1 | 1.1 | 0.91 | 9 | -6 | nt | nt
Cc1cccc(NC(=S)NC2CCCC2)c1 | 1.1 | 1.1 | -14 | -5 | -9 | 1.1
CCOc1ccc(OCCC(=O)Nc2ccc(F)cc2C)cc1 | 1 | 0.98 | 2 | 0 | -6 | 1.1
NS(=O)(=O)c1ccc2c(c1)C1C=CCC1C(C1CC=CCC1)N2 (stereo not drawn) | 1 | 0.44 | 56* | -3 | 21 | 0.8
CC(NC(=O)COC(=O)c1ccc(CO)cc1)C1CC2CCC1C2 (stereo not drawn) | 0.81 | 1 | -2 | 18 | nt | nt
Cc1ccc(SCCNC(=S)Nc2ccc(C)c(C)c2)cc1 | 1.1 | 2.8* | -179 | -11 | 8 | 0.9

Compound activity as filed in PubChem BioAssay.
